The results in this text go back to ChEMBL document CHEMBL1764987, “The identification of the 2-phenylphthalazin-1(2H)-one scaffold as a new decorable core skeleton for the design of potent and selective human A3 adenosine receptor antagonists” (J Med Chem, 2011).

For orientation: inhibition means the percentage by which the read-out fell short of the control. What is called IC50 is the midpoint of a concentration-inhibition curve. As a reminder, the Ki is a dissociation constant, usually derived from enzyme kinetics or from competition with a known ligand.

The species named for assay [1] is Homo sapiens. In words: Selectivity ratio of Ki for human cloned adenosine A2A receptor to Ki for human cloned adenosine A3 receptor. The method in brief:
(§1)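 Ki values from radioligand displacement at hA1 ([3H]DPCPX, Kd 3 nM), hA2A ([3H]NECA, Kd 30 nM) and hA3 ([125I]AB-MECA, Kd 1.4 nM) in CHO membranes. Five displacer concentrations in triplicate, Cheng-Prusoff conversion, means of four assays. Ratio taken as A1 or A2A Ki over A3 Ki.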

Assay [2] has as its target Adenosine receptor A2a (Homo sapiens) (UniProt P29274). In words: Displacement of [3H]NECA from human cloned adenosine A2A receptor expressed in CHO cells at 10 uM. It counts as cell-based. Summed up:
(§2)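 Radioligand displacement in CHO membranes stably expressing hA1 ([3H]DPCPX, Kd 3 nM) or hA2A ([3H]NECA, Kd 30 nM). Percent inhibition of specific binding at 10 μM. Full curves used five concentrations in triplicate, with IC50 converted to Ki by Cheng-Prusoff.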
(In general: In a radioligand displacement assay an active substance lowers the binding of a labelled ligand.)

Assay [3] deals with Adenosine receptors; A1 & A3 (Homo sapiens) (UniProt P30542+P0DMS8). Nature of the assay: Selectivity ratio of Ki for human cloned adenosine A1 receptor to Ki for human cloned adenosine A3 receptor. Summed up:
as §1

The target of assay [4] is T1, Adenosine receptor A1 (Homo sapiens) (UniProt P30542).
T1 sequence (whole entry): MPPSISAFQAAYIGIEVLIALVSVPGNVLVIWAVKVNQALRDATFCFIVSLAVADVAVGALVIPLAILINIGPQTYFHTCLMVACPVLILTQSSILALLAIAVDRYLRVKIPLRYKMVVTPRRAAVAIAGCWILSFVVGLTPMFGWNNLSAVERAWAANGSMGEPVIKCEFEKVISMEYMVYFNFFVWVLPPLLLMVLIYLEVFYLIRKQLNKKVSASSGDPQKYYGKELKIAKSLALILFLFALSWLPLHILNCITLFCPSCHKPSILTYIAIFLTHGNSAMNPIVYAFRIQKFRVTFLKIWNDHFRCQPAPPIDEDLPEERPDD
Nature of the assay: Displacement of [3H]DPCPX from human cloned adenosine A1 receptor expressed in CHO cells at 10 uM. In kind it is cell-based. The method in brief: as §2

Assay [5] concerns the target T2, Adenosine receptor A3 (Homo sapiens, UniProt P0DMS8).
T2 sequence (P0DMS8 whole entry): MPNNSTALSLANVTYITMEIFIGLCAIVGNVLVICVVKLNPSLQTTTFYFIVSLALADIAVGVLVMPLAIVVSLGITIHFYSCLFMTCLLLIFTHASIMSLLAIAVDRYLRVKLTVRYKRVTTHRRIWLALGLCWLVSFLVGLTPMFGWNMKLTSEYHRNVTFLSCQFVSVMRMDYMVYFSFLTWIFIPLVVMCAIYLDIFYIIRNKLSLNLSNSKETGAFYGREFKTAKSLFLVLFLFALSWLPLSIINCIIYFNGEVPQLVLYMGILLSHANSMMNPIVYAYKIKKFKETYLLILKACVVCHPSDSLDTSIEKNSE
In words: Antagonist activity at human cloned adenosine A3 receptor expressed in CHO cells assessed as inhibition of […] after 15 mins. It counts as functional, cell-based. Summed up:
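CHO cells stably expressing hA3 plated and grown 48 h. Preincubated 15 min at 37 °C with Ro20-1724 (20 μM) and adenosine deaminase (1 U/mL). Compound (1 nM to 10 μM) given for 15 min at 37 °C, then 100 nM NECA. Reversal of NECA-induced cAMP inhibition measured by [3H]cAMP competitive protein binding assay. IC50 from sigmoid nonlinear regression, means ± SEM of three experiments.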
On the technique in general: cAMP levels reflect the balance of adenylyl cyclase and phosphodiesterase activity.

Assay [6] concerns the target T2, Adenosine receptor A3. Nature of the assay: Displacement of [125I]AB-MECA from human cloned adenosine A3 receptor expressed in CHO cells. In kind it is cell-based. Summed up:
(§3)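 Membranes from CHO cells stably expressing hA3 AR, labelled with [125I]AB-MECA (Kd 1.4 nM). IC50 from nonlinear regression using five displacer concentrations, each in triplicate. Ki calculated by Cheng-Prusoff, mean ± SEM of four assays. Single-point data are percent inhibition of specific binding at 1 μM.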

Assay [7] concerns the target T3, Adenosine receptor A2b (Homo sapiens) (UniProt P29275).
T3 sequence (whole entry): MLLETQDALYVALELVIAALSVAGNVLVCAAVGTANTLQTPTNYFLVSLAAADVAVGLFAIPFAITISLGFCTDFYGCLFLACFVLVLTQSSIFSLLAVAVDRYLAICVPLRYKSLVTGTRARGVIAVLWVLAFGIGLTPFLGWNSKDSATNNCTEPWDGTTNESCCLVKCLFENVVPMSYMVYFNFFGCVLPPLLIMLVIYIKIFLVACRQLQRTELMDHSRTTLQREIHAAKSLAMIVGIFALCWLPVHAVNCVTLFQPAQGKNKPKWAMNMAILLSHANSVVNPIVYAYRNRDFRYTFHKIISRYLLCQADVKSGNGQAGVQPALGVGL
In words: Antagonist activity at human cloned adenosine A2B receptor expressed in CHO cells assessed as inhibition of NECA-induced cAMP accumulation at 1 nM to 10 uM after 15 mins. It counts as functional, cell-based. Summed up: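 Stably transfected CHO cells (~60000) plated and grown 48 h. Preincubated 15 min at 37 °C in DMEM containing Ro20-1724 (20 μM) and adenosine deaminase (1 U/mL). Compound (1 nM to 10 μM) added for 15 min at 37 °C, then 100 nM NECA. Reaction stopped with 0.4 N HCl and lysate neutralised with KOH. cAMP measured by competitive binding to beef adrenal binding protein with [3H]cAMP (2 nM) for 150 min at 4 °C, then filtration. Read-out is percent inhibition of NECA-stimulated cAMP.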

For assay [8], the target named is T4, Adenosine receptor A3 (Homo sapiens) (UniProt P0DMS8).
T4 sequence (whole entry): T2 sequence (P0DMS8 whole entry)
Nature of the assay: Displacement of [125I]AB-MECA from human cloned adenosine A3 receptor expressed in CHO cells at 1 uM. In kind it is cell-based. Summed up:
as §3

Assay [9] is described as follows: Displacement of [3H]CGS21680 from adenosine A2A receptor in bovine brain membranes. It counts as cell membranes, Bos taurus.

SMILES strings stand for the structures.

Chain of Adenosine receptor A2a (Homo sapiens) (P29274 whole entry): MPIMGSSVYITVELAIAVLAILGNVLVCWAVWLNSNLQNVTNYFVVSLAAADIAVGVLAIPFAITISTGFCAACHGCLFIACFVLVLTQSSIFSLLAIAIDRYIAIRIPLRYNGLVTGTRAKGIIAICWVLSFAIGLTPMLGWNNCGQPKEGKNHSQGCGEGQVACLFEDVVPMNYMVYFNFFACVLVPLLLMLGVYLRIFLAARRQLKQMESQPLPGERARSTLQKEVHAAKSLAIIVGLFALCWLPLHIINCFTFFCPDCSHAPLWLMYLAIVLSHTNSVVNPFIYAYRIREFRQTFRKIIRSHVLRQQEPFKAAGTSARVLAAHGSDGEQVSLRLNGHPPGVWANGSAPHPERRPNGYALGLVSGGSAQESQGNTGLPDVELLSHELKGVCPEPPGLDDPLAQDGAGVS

With `COc1ccc(OC)c(NC(=O)Nc2nn(-c3ccccc3)c(=O)c3ccccc23)c1`, the Ratio Ki in [1] and in assay [3] was 10000 throughout. Also, the inhibition in assay [2] was 19%; in assay [4], 0%; in assay [7], 0%. Also, in [5], the IC50 came out at 8.25 nM. The compound further had a Ki in assay [6] of 0.776 nM.

Consider `COc1cccc(NC(=O)Nc2nn(-c3ccccc3)c(=O)c3ccccc23)c1`, for which the inhibition in [2] is 28%; in [4], 45%; in [7], 57%. The IC50 in [5] was found to be 18 nM. For the same compound, the affinity in assay [6] corresponds to a Ki of 9.75 nM.

In the case of `COc1ccc(C(=O)Nc2nn(-c3ccccc3)c(=O)c3ccccc23)cc1`, the inhibition is 17% in [2], 0% in assay [4] and 10% in [8].

As to `Cc1ccc(NC(=O)Nc2nn(-c3ccccc3)c(=O)c3ccccc23)cc1`, the inhibition was 0% in assay [2], 29% in [4] and 45% in [8].

Regarding `O=C(Nc1nn(-c2ccccc2)c(=O)c2ccccc12)c1ccco1`, the figures for the inhibition in assay [2], in assay [4] and in assay [8] were 41%, 23% and 8%, respectively.

With `O=C(Nc1ccccc1)Nc1nc2ccccc2n2c(=O)n(-c3ccccc3)nc12`, the inhibition constant Ki in assay [9] is 2300 nM.

In assay [6], `Nc1nc2ccccc2n2c(=O)n(-c3ccccc3)nc12` gave a Ki of 490 nM.

As to `Cc1ccccc1NC(=O)Nc1nn(-c2ccccc2)c(=O)c2ccccc12`, the inhibition in [2] was determined as 28%; in assay [4] it was 20%; in [8], 22%.

Turning to `O=C(Cc1ccccc1)Nc1nn(-c2ccccc2)c(=O)c2ccccc12`, the inhibition worked out at 4% in [2], 23% in assay [4] and 28% in [8].

Take `O=C(Nc1ccc(Cl)cc1)Nc1nn(-c2ccccc2)c(=O)c2ccccc12`: the inhibition in [2] turned out to be 9%; in assay [4], 10%; in [8] it was 13%.

Consider `O=C(Nc1nn(-c2ccccc2)c(=O)c2ccccc12)c1ccc(Cl)cc1`, for which the inhibition in assay [2] stood at 17%; in [4], 26%; in assay [8], 17%.

For the compound `COc1ccc(NC(=O)Nc2nn(-c3ccccc3)c(=O)c3ccccc23)cc1`, the inhibition in assay [2] came out at 51%; in [4], 4%; in [7], 0%. Besides, in [5], the IC50 amounted to 28 nM. Moreover, the affinity in [6] corresponds to a Ki of 60.6 nM.

`CC(=O)N(C(C)=O)c1nn(-c2ccccc2)c(=O)c2ccccc12`: the inhibition in assay [2] was 10%; in assay [4], 47%; in assay [8], 0%.

As for `O=C(NCc1ccccc1)Nc1nn(-c2ccccc2)c(=O)c2ccccc12`, the inhibition was 23% in assay [2], 20% in assay [4] and 34% in assay [7]. The IC50 in assay [5] turned out to be 1.15 nM. This compound returned a Ki in assay [6] of 29.6 nM.

For the compound `O=C(Nc1ccccc1)Nc1nn(-c2ccccc2)c(=O)c2ccccc12`, the inhibition was determined as 42% in assay [2] and 44% in [4]. Also, the inhibition constant (Ki) in [6] was 178 nM.

For the compound `CC(=O)Nc1nn(-c2ccccc2)c(=O)c2ccccc12`, the inhibition is 14% in [2], 52% in [4] and 0% in [8].

Take `COc1ccc(NC(=O)Nc2nn(-c3ccccc3)c(=O)c3ccccc23)c(OC)c1`: the inhibition in [2] was 33%; in [4], 29%; in assay [8], 33%.

On to `COc1ccccc1NC(=O)Nc1nn(-c2ccccc2)c(=O)c2ccccc12`, for which the values for the inhibition in assay [2], in assay [4] and in assay [7] were 17%, 0% and 16%, respectively. Moreover, the concentration for half-maximal inhibition (IC50) in assay [5] amounted to 17 nM. Also, in assay [6], the Ki was 8.9 nM.

`O=C(Nc1ccccc1Cl)Nc1nn(-c2ccccc2)c(=O)c2ccccc12`: the inhibition was found to be 3% in assay [2], 0% in assay [4] and 49% in [8].

`Nc1nn(-c2ccccc2)c(=O)c2ccccc12`: the figures for the inhibition in [2], in assay [4] and in assay [8] were 45%, 24% and 8%, respectively.

`O=C(Nc1nn(-c2ccccc2)c(=O)c2ccccc12)c1ccccc1`: the inhibition in assay [2] is 35%; in [4], 44%. The compound also displayed a Ki in [6] of 1100 nM.

As to `COc1ccccc1CNC(=O)Nc1nn(-c2ccccc2)c(=O)c2ccccc12`, the inhibition in assay [2] and in [4] was 28% in each case. This compound also returned a Ki in assay [6] of 274 nM.
